Active and inactive are the calls of the source. No cut-off for these calls is given here.

Assay [1] concerns Mus musculus. Put plainly: Anti-obesity activity in C57BL/6 mouse supplemented with normal chow diet assessed effect on total lean mass at 20 mg/kg/day, ip administered for 1 week measured by EchoMRI live analysis. It is filed as functional, organism-based. The following applies: time 1.0 weeks. The method in brief: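 Normal-chow male C57BL/6 mice, 8 weeks old, ip 20 mg·kg−1·day−1 daily for 7 days. Total lean and fat mass measured in live animals by EchoMRI. Mean ± SEM, n = 5–9.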

Assay [2] deals with Mus musculus. Put plainly: Inhibition of lipogenesis in C57BL/6 mouse supplemented with normal chow diet assessed as decrease in FASN mRNA expression at 20 mg/kg/day, ip administered for 1 week measured by RT-qPCR assay. Format: functional, organism-based. The following applies: time 1.0 weeks. The essentials:
(§1)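 Eight-week-old male C57BL/6 mice on normal chow were given 20 mg·kg−1·day−1 ip daily for 7 days or vehicle. Epididymal WAT was collected. Lipogenic, adipogenic and fatty-acid-oxidation transcripts were quantified by Trizol extraction and SYBR Green RT-qPCR. FAS, ACC, PPARγ and C/EBPα protein were assessed by western blot. n = 5–9; mean ± SEM.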
A general note: Real-time PCR tracks product formation cycle by cycle.

Assay [3] concerns Mus musculus. Nature of the assay: Inhibition of lipogenesis in C57BL/6 mouse supplemented with normal chow diet assessed as decrease in ACC mRNA expression at 20 mg/kg/day, ip administered for 1 week measured by RT-qPCR assay. It is filed as functional, organism-based. The settings on record: time 1.0 weeks. The essentials:
as §1

Assay [4] concerns Mus musculus. Nature of the assay: Inhibition of lipogenesis in C57BL/6 mouse supplemented with normal chow diet assessed as effect on CPT1alpha mRNA expression at 20 mg/kg/day, ip administered for 1 week measured by RT-qPCR assay. Format: functional, organism-based. The following applies: time 1.0 weeks. The essentials: as §1
The test system of assay [5] is Mus musculus. Put plainly: Inhibition of lipogenesis in C57BL/6 mouse supplemented with high-fat diet assessed as decrease in LPL mRNA expression at 20 mg/kg/day, ip administered for 1 week measured measured by RT-qPCR assay. It is filed as functional, organism-based. The settings on record: time 1.0 weeks. The method in brief: (§2)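 Male C57BL/6 mice were fed high-fat diet for 14 weeks from 5 weeks of age, then injected ip with 20 mg·kg−1·day−1 for 7 days or given vehicle. Epididymal and inguinal WAT were weighed, examined by H&E, and analysed. Transcripts were measured by Trizol/SYBR Green RT-qPCR; proteins by western blot. n = 5–9; mean ± SEM.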

For assay [6], the system named is Mus musculus. Put plainly: Inhibition of lipogenesis in C57BL/6 mouse supplemented with high-fat diet assessed as decrease in PPARgamma mRNA expression at 20 mg/kg/day, ip administered for 1 week measured measured by RT-qPCR assay. Format: functional, organism-based. The following applies: time 1.0 weeks. The essentials:
as §2

Assay [7] has as its system Mus musculus. Nature of the assay: Inhibition of lipogenesis in C57BL/6 mouse supplemented with high-fat diet assessed as decrease in C/EBPalpha mRNA expression at 20 mg/kg/day, ip administered for 1 week measured measured by RT-qPCR assay. The settings on record: time 1.0 weeks. It is filed as functional, organism-based. The essentials:
as §2

For assay [8], the system named is Adipocyte. Put plainly: Inhibition of lipogenesis in mouse adipocytes isolated stromal vascular cells assessed as decrease in SREBP-1c mRNA expression measured after 24 hrs by RT-qPCR assay. Format: functional, cell-based. The method in brief: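 Stromal vascular cells from inguinal WAT of C57BL/6 mice, grown in DMEM/F12 + 10% FBS at 37 °C, 10% CO2. At confluence, induced 48 h with 5 μg/ml insulin, 1 μM dexamethasone, 0.5 mM isobutylmethylxanthine, then 6 days in 5 μg/ml insulin; fully differentiated day 8. Mature adipocytes exposed to inhibitor 24 h. Total RNA by Trizol, SYBR Green RT-qPCR; protein by western blot.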

In assay [9] the test system is Adipocyte. Put plainly: Inhibition of lipogenesis in mouse adipocytes isolated stromal vascular cells assessed as decrease in ACC protein expression measured after 24 hrs by western blot analysis. It is filed as functional, cell-based. For orientation: Immunoblotting shows a protein as a band on a membrane.
Assay [10] concerns Mus musculus. Put plainly: Inhibition of hepatic lipogenesis in C57BL/6 mouse supplemented with normal chow diet assessed as decrease in FAS protein expression at 20 mg/kg/day, ip administered for 1 week measured by western blot analysis. The settings on record: time 1.0 weeks. It is filed as functional, organism-based. The essentials: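 Normal-chow male C57BL/6 mice, 8 weeks old, were injected ip at 20 mg·kg−1·day−1 daily for 7 days or given vehicle. Liver tissue was homogenized in lysis buffer, and FAS and ChREBP protein were assessed by western blot. n = 5–9.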

Assay [11] deals with Mus musculus. Put plainly: Inhibition of hepatic lipogenesis in C57BL/6 mouse supplemented with normal chow diet assessed as effect on MCAD mRNA expression at 20 mg/kg/day, ip administered for 1 week measured by RT-qPCR assay. The settings on record: time 1.0 weeks. It is filed as functional, organism-based. The essentials:
(§3)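 Normal-chow male C57BL/6 mice, 8 weeks old, were injected ip at 20 mg·kg−1·day−1 daily for 7 days or given vehicle. Liver RNA was extracted with Trizol, and fatty-acid-oxidation gene transcripts were quantified by SYBR Green RT-qPCR. n = 5–9; mean ± SEM.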

Assay [12] has as its system Mus musculus. Nature of the assay: Inhibition of hepatic lipogenesis in C57BL/6 mouse supplemented with normal chow diet assessed as effect on ACADVL mRNA expression at 20 mg/kg/day, ip administered for 1 week measured by RT-qPCR assay. The settings on record: time 1.0 weeks. It is filed as functional, organism-based. The method in brief:
as §3

The test system of assay [13] is Hepatocyte. Put plainly: Inhibition of lipogenesis in mouse primary hepatocytes assessed as decrease in SCD1 mRNA expression at 3 uM in presence of 100 nM insulin and 5 to 25 mM glucose measured after 18 hrs by RT-qPCR assay. Format: functional, cell-based. The essentials:
(§4)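 Primary hepatocytes isolated from C57BL/6 mice by two-step perfusion. Cells incubated 18 h with 3 μM inhibitor, with 0 or 100 nM insulin and 5 or 25 mM glucose. Transcripts quantified by SYBR Green RT-qPCR after Trizol RNA extraction; proteins by western blot of lysates. Mean ± SEM.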

In assay [14] the test system is Hepatocyte. Put plainly: Inhibition of lipogenesis in mouse primary hepatocytes assessed as decrease in ChREBP protein expression at 3 uM in presence of 100 nM insulin and 5 to 25 mM glucose measured after 18 hrs by western blot analysis. It is filed as functional, cell-based.
The test system of assay [15] is Hepatocyte. Nature of the assay: Inhibition of lipogenesis in mouse primary hepatocytes assessed as increase in MCAD mRNA expression at 3 uM in presence of 100 nM insulin and 5 to 25 mM glucose measured after 18 hrs by RT-qPCR assay. It is filed as functional, cell-based. The essentials: as §4
Assay [16] relates to Hepatocyte. Put plainly: Inhibition of glucogenesis in mouse primary hepatocytes stimulated with 100 uM 8-Br-cAMP assessed as decrease in PEPCK mRNA expression at 3 uM in combination with 2 mM metformin measured by RT-qPCR assay. Format: functional, cell-based. The essentials:
(§5)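 Primary mouse hepatocytes given 3 μM compound with 2 mM metformin in the presence of 100 μM 8-Br-cAMP. Gluconeogenic gene mRNA measured by SYBR Green RT-qPCR. Mean ± SEM, three independent experiments.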

The test system of assay [17] is Hepatocyte. Nature of the assay: Inhibition of glucogenesis in mouse primary hepatocytes stimulated with 100 uM 8-Br-cAMP assessed as decrease in FBP mRNA expression at 3 uM in combination with 2 mM metformin measured by RT-qPCR assay. It is filed as functional, cell-based. The essentials:
as §5

Assay [18] deals with CREB-binding protein/Histone acetyltransferase p300 (Homo sapiens) (UniProt Q09472+Q92793). Put plainly: Inhibition of CBP/p300 in mouse primary hepatocytes stimulated with 100 uM 8-Br-cAMP assessed as decrease in FOXO1 protein expression at 3 uM in presence of 10 uM MG132. The settings on record: Primary hepatocyte. Format: cell-based. The essentials:
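Primary mouse hepatocytes exposed to 100 μM 8-Br-cAMP, 3 μM compound, 10 μg/ml cycloheximide and 10 μM MG132. FOXO1 protein measured by western blot, band intensity quantified. Three independent experiments.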

Sequence of CREB-binding protein/Histone acetyltransferase p300 (Homo sapiens) (Q09472 whole entry, looked up): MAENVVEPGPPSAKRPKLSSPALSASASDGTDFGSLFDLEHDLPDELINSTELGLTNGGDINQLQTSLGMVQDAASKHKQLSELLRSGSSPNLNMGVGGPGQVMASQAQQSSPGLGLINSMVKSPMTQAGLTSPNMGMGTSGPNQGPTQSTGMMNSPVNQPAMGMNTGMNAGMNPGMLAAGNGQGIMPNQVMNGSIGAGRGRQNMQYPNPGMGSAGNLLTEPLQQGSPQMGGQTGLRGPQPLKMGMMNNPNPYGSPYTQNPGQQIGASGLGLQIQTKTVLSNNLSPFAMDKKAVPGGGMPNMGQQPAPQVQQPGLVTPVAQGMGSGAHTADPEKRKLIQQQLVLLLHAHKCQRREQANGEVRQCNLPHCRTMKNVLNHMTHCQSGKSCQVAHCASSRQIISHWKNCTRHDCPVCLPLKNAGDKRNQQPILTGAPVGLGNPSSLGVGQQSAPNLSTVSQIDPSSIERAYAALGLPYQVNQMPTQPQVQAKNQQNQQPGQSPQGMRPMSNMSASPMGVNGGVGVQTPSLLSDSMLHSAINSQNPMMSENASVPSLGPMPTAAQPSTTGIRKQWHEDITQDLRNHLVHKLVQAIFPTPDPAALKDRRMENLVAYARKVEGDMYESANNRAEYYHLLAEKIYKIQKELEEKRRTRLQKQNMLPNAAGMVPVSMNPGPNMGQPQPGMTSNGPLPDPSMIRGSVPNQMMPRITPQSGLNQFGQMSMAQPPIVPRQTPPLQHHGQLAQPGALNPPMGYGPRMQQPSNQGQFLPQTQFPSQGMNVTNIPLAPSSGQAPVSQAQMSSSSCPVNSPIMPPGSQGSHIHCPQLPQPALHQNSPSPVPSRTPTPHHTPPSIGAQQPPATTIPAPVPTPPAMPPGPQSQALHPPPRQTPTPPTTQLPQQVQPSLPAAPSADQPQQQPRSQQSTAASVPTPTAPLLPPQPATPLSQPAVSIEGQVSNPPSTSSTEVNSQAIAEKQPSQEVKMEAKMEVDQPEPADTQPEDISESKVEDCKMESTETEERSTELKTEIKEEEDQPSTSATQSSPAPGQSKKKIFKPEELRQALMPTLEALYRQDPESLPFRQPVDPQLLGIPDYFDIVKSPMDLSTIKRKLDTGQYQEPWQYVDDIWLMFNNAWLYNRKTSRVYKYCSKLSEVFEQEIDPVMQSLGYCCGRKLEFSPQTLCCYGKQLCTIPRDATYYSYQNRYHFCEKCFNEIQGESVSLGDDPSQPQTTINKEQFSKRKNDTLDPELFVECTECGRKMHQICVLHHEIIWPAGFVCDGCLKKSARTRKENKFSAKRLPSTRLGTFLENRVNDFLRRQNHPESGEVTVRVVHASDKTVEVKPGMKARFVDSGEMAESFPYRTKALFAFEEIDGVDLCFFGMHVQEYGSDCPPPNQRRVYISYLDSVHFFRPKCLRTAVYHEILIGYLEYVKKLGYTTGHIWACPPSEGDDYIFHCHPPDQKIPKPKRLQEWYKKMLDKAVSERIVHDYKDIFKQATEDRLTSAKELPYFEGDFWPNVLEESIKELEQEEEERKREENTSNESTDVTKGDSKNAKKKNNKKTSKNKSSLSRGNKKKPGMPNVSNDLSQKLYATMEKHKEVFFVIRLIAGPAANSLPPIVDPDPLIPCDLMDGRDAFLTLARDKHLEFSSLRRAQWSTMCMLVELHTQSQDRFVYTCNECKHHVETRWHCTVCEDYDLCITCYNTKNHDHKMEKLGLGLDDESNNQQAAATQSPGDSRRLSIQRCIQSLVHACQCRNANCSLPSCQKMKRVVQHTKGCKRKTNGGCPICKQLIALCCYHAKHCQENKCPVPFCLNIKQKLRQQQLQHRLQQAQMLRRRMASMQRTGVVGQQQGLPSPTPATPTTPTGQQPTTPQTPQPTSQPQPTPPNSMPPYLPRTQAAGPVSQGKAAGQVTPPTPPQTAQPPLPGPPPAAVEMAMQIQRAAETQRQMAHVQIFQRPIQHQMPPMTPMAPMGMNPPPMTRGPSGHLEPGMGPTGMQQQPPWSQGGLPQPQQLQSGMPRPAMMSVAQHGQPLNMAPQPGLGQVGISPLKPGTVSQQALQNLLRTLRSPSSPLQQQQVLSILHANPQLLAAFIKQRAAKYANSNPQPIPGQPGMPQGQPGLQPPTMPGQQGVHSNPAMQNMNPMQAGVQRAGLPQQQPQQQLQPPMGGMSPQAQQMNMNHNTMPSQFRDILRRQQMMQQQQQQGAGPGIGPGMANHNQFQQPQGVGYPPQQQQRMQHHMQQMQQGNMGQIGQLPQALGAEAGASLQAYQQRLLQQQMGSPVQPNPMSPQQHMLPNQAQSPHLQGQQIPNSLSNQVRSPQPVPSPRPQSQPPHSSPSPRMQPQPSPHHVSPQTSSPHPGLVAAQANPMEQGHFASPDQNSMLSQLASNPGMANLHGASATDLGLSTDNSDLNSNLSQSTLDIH
Sequence of CREB-binding protein/Histone acetyltransferase p300 (Homo sapiens) (Q92793 whole entry, looked up): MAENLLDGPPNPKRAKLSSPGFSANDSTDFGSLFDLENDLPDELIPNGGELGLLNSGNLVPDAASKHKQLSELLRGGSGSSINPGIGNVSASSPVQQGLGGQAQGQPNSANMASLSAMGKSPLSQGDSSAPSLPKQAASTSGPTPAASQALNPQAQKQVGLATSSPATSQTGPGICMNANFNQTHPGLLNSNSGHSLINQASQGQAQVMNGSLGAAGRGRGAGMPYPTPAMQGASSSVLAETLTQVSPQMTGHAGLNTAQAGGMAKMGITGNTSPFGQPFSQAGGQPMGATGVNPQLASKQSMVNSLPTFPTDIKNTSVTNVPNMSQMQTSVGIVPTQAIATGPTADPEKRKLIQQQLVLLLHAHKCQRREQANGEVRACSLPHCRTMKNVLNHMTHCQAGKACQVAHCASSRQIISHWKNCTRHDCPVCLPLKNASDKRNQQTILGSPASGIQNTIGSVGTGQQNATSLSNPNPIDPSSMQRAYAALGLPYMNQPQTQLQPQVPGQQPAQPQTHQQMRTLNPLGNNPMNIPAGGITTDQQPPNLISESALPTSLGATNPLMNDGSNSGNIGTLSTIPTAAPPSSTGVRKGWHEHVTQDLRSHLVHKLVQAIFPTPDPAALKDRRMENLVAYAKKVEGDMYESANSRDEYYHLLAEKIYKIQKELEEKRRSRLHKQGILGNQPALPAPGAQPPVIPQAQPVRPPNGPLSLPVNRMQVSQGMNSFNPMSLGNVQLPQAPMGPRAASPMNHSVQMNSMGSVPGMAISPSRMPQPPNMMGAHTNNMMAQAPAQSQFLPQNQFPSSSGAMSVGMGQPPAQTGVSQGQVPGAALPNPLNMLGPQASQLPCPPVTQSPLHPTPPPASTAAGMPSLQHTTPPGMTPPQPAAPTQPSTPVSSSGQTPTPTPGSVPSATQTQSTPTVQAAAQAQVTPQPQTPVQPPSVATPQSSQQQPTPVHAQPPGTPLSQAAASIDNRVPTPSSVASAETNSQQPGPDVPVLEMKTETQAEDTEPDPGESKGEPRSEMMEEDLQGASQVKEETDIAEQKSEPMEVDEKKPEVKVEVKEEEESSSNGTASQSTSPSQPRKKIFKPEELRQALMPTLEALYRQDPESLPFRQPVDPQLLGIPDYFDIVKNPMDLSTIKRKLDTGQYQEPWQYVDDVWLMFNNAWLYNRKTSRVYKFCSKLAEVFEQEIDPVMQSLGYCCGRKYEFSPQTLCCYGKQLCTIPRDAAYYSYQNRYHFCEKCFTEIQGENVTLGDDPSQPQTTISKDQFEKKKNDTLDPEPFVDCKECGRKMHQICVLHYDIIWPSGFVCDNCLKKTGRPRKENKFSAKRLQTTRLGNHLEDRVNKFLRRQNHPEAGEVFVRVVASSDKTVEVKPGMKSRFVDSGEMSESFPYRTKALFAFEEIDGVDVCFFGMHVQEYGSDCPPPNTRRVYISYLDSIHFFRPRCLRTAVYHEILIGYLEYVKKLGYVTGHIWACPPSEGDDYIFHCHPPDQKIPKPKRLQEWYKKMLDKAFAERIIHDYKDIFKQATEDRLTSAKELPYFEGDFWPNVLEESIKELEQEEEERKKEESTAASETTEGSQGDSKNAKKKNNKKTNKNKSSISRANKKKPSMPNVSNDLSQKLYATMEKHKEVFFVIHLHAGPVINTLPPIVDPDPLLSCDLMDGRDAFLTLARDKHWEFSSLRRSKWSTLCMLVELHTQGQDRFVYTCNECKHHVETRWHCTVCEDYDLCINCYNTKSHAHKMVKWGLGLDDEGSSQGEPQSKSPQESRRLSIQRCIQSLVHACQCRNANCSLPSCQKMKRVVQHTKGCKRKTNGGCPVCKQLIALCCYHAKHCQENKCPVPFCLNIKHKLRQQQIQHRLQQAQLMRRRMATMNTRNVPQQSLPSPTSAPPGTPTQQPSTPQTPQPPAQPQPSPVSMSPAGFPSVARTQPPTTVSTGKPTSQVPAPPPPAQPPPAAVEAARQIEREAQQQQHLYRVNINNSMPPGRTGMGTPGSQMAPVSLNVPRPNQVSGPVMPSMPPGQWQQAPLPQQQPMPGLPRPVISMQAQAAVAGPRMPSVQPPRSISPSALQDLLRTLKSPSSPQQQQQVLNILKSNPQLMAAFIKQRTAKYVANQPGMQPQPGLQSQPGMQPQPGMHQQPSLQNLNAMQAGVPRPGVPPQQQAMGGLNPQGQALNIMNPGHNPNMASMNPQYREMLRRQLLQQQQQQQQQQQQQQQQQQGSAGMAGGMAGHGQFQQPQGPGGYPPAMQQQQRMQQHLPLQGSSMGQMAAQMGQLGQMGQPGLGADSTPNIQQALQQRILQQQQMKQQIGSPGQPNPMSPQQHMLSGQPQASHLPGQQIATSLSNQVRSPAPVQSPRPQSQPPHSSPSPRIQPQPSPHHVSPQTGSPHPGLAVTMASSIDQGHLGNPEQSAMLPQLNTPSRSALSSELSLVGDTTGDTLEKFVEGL

Consider `CNC(=O)Nc1ccc2c(c1)CCS21OC(=O)N(CC(=O)N(Cc2ccc(F)cc2)[C@@H](C)C(F)(F)F)C1=O` (stereo partly drawn), for which the outcome with Mus musculus [1] was inactive. Moreover, the inhibition entry in the assay with Mus musculus [2], with Mus musculus [3], in the assay on Mus musculus [5], in the assay on Mus musculus [6], in the assay with Mus musculus [7] and with Adipocyte [8] was “Active” throughout. Also, the inhibition result in the assay on Adipocyte [9], in the assay with Mus musculus [10], with Hepatocyte [13], with Hepatocyte [14], in the assay on Hepatocyte [15] and in the assay on Hepatocyte [16] was “Active” each time. Further, the inhibition result (with Hepatocyte [17]; in [18]) was “Active” throughout. Moreover, the inhibition entry in the assay on Mus musculus [4], in the assay on Mus musculus [11] and with Mus musculus [12] was “inactive” each time.

Values taken from ChEMBL document CHEMBL5674890, “Selective inhibition of CBP/p300 HAT by A-485 results in suppression of lipogenesis and hepatic gluconeogenesis” (Cell Death Dis, 2020).
